From ChEMBL document CHEMBL1130208, “(1 alpha, 2 beta, 3 beta, 4 alpha)-1,2-bis[N-propyl-N-(4-phenoxybenzyl) amino]carbonyl]cyclobutane-3,4-dicarboxylic acid (A-87049): a novel potent squalene synthase inhibitor” (J Med Chem, 1997)

Columns and labels:
Monkey [1] = experiment: In vivo percent change of HDL cholesterol in monkeys at 20 mg/kg/day for 5 days dose; format: functional, Cercopithecidae
Procedure, shortened: (§1)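 Cynomolgus monkeys (n = 4) were given 20 mg/kg po daily for 5 days, and controls received vehicle with 0.2% methocel. Animals were fasted overnight before the last dose and bled from the femoral vein 2 h after dosing on day 5, before feeding. Plasma lipids are expressed as % change from pretreatment, with one-sample t-tests.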

Monkey [2] = experiment: In vivo percent change of total cholesterol in monkeys at 20 mg/kg/day for 5 days dose; format: functional, Cercopithecidae; procedure, shortened: as §1
Monkey [3] = experiment: In vivo percent change of LDL cholesterol in monkeys at 20 mg/kg/day for 5 days dose; format: functional, Cercopithecidae; procedure, shortened: as §1
Monkey [4] = experiment: In vivo percent change of total cholesterol in monkeys at 20 mg/kg/day for 5 days dose c; format: functional, Cercopithecidae; procedure, shortened: as §1
Squalene synthase = target: T1, Squalene synthase (Rattus norvegicus, UniProt Q02769); experiment: In vitro inhibitory activity against Squalene Synthase
T1 sequence (Q02769 whole entry): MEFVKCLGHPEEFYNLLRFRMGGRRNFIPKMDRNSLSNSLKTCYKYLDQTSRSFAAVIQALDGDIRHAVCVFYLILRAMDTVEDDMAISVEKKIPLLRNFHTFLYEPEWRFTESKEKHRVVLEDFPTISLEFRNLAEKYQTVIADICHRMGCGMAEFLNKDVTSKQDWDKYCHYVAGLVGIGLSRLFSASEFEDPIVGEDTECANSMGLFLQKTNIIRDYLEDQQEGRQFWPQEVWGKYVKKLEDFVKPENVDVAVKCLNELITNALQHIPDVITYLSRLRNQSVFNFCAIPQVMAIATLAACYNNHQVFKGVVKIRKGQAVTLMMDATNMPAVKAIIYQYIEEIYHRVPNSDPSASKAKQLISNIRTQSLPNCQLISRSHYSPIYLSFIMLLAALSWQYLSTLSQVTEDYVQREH
Procedure, shortened: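 Squalene synthase inhibition measured in a rat liver microsomal enzyme assay.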

In the case of `CC[C@H](C)C(=O)O[C@H]1C[C@@H](C)C=C2C=C[C@H](C)[C@H](CC[C@@H]3C[C@@H](O)CC(=O)O3)[C@H]21` [LOVASTATIN], the Change (Monkey [1]) is reported as -12%, the Change (Monkey [2]) is reported as -19% and the Change (Monkey [3]) is reported as -21%.
`CCCN(Cc1ccc(Oc2ccccc2)cc1)C(=O)[C@@H]1[C@H](C(=O)O)[C@@H](C(=O)O)[C@H]1C(=O)N(CCC)Cc1ccc(Oc2ccccc2)cc1` showed a Change (Monkey [1]) of -4%, a Change (Monkey [3]) of -36% and a Change (Monkey [4]) of -12%.
With `CN(Cc1cccc(Oc2ccccc2)c1)C(=O)[C@@H]1[C@H](C(=O)O)[C@@H](C(=O)O)[C@H]1C(=O)N(C)Cc1cccc(Oc2ccccc2)c1` the IC50 (Squalene synthase) was 8 µM.
`CN(Cc1ccc(OCc2ccccc2)cc1)C(=O)[C@@H]1[C@H](C(=O)O)[C@@H](C(=O)O)[C@H]1C(=O)N(C)Cc1ccc(OCc2ccccc2)cc1` was tested, and the IC50 (Squalene synthase) was 10 µM.
Compound `CC(C)N(Cc1ccc(Oc2ccccc2)cc1)C(=O)[C@@H]1[C@H](C(=O)O)[C@@H](C(=O)O)[C@H]1C(=O)N(Cc1ccc(Oc2ccccc2)cc1)C(C)C` has an IC50 (Squalene synthase) of 0.14 µM.
